Laboratory results as given in ChEMBL document CHEMBL3734694, “Design, synthesis, and anticancer evaluation of long-chain alkoxylated mono-carbonyl analogues of curcumin” (Eur J Med Chem, 2015).

Legend:
[1] = Cytotoxicity against human MGC803 cells assessed as inhibition of cell proliferation at 10 uM incubated for 72 hrs by MTS assay; type: functional; conditions: MGC-803, 72 h
Summary of the method: (§1)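 Single-concentration MTS screen at 10 μM. Cells in RPMI-1640 with 10% FBS, seeded at 4000 cells/well in triplicate, attached overnight, then exposed for 72 h at 37°C, 5% CO2. MTS for 4 h; absorbance 490 nm. Reported as % inhibition.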

[2] = Cytotoxicity against human SGC7901 cells assessed as inhibition of cell proliferation at 10 uM incubated for 72 hrs by MTS assay; type: functional; conditions: SGC-7901, 72 h; summary of the method: as §1
[3] = Cytotoxicity against human SW620 cells assessed as inhibition of cell proliferation at 10 uM incubated for 72 hrs by MTS assay; type: functional; conditions: SW-620, 72 h; summary of the method: as §1
[4] = tested on: CT26; test: Cytotoxicity against mouse CT26 cells at 10 uM assessed as inhibition of cell proliferation incubated for 72 hrs by MTS assay; type: functional; conditions: CT26, 72 h; summary of the method: as §1
[5] = Cytotoxicity against human MGC803 cells assessed as inhibition of cell proliferation incubated for 72 hrs by MTS assay; type: functional, cell-based; conditions: MGC-803, 72 h
Summary of the method: (§2)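 Cells in RPMI-1640 with 10% heat-inactivated FBS at 37°C, 5% CO2. Seeded at 4000 cells/well in triplicate and attached overnight. Exposed to various concentrations for 72 h. MTS added for a further 4 h; absorbance at 490 nm. IC50 = concentration for 50% growth inhibition, as mean ± SEM of three independent tests.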

[6] = Cytotoxicity against human SGC7901 cells assessed as inhibition of cell proliferation incubated for 72 hrs by MTS assay; type: functional, cell-based; conditions: SGC-7901, 72 h; summary of the method: as §2
[7] = Cytotoxicity against human SW620 cells assessed as inhibition of cell proliferation incubated for 72 hrs by MTS assay; type: functional, cell-based; conditions: SW-620, 72 h; summary of the method: as §2
[8] = tested on: CT26; test: Cytotoxicity against mouse CT26 cells assessed as inhibition of cell proliferation incubated for 72 hrs by MTS assay; type: functional, cell-based; conditions: CT26, 72 h; summary of the method: as §2
[9] = Cytotoxicity against human GES-1 cells assessed as inhibition of cell proliferation incubated for 72 hrs by MTS assay; type: functional, cell-based; conditions: GES1, 72 h; summary of the method: as §2

Row | SMILES | inhibition at 10 µM [1] | inhibition at 10 µM [2] | inhibition at 10 µM [3] | inhibition at 10 µM [4] | IC50 [5] | IC50 [6] | IC50 [7] | IC50 [8] | IC50 [9]
1 | COc1cc(OC)c(/C=C/C(=O)/C=C/c2ccc(OCCCN3CCOCC3)c(OC)c2)c(OC)c1 | 5.96% | 9.22% | 33.9% | 65.8% | – | – | – | – | –
2 | COc1cc(/C=C2\CCC/C(=C\c3ccc(OCCCN4CCCCC4)c(OC)c3)C2=O)ccc1OCCCN1CCCCC1 | 76.9% | 82.8% | 86.9% | 93.2% | 2.92 µM | 2.32 µM | 2.49 µM | 2.42 µM | 6.35 µM
3 | COc1cc(/C=C2\CC/C(=C\c3ccc(OCCCBr)c(OC)c3)C2=O)ccc1OCCCBr | 5.56% | 6.48% | 27.4% | 71% | – | – | – | – | –
4 | COc1cc(/C=C2\CCC/C(=C\c3ccc(OCCCN4CCCCC4)c(OC)c3)C2=O)ccc1OCCCBr | 26.9% | 24.4% | 50% | 61.2% | – | – | – | – | –
5 | COc1cc(/C=C/C(=O)/C=C/c2ccccc2C(F)(F)F)ccc1OCCCN1CCOCC1 | -2.85% | 3.22% | -3.21% | -24% | – | – | – | – | –
6 | COc1cc(/C=C/C(=O)CC(=O)/C=C/c2ccc(O)c(OC)c2)ccc1O [CURCUMIN] | – | – | – | – | 31.4 µM | 24.4 µM | 12.5 µM | 7.7 µM | 27.9 µM
7 | COc1cc(/C=C/C(=O)/C=C/c2ccc(C(C)(C)C)cc2)ccc1OCCCN1CCOCC1 | 84.2% | 76.2% | 84.8% | 90.7% | 2.45 µM | 2.77 µM | 1.62 µM | 3.26 µM | 3.03 µM
8 | COc1ccccc1/C=C/C(=O)/C=C/c1ccc(OCCCBr)c(OC)c1 | 80.1% | 74.8% | 81.5% | 77.2% | 6.69 µM | 2.84 µM | 3.53 µM | 6.39 µM | 4.11 µM
9 | O=C1/C(=C/c2ccc(OCCBr)cc2)CC/C1=C\c1ccc(OCCBr)cc1 | 52% | 76% | 78.5% | 88.1% | – | – | – | – | –
10 | COc1cc(/C=C2\CCC/C(=C\c3ccc(OCCCN4CCOCC4)c(OC)c3)C2=O)ccc1OCCCBr | 51.2% | 61.9% | 72.7% | 65.2% | 10.2 µM | 11 µM | 5.64 µM | 10.5 µM | 10 µM
11 | COc1cc(/C=C2\CCC/C(=C\c3ccc(OCCCn4ccnc4)c(OC)c3)C2=O)ccc1OCCCn1ccnc1 | 88.5% | 85% | 82.4% | 90.9% | 2.21 µM | 3.38 µM | 2.79 µM | 3.59 µM | 2.87 µM
12 | COc1cc(/C=C/C(=O)/C=C/c2c(C)cc(C)cc2C)ccc1OCCCN1CCOCC1 | 80.7% | 78.1% | 83.6% | 89.6% | 8.46 µM | 7.67 µM | 3.38 µM | 7.01 µM | 8.06 µM
13 | COc1cc(/C=C2\CC/C(=C\c3ccc(OCCBr)c(OC)c3)C2=O)ccc1OCCBr | 8.38% | 20.4% | 38.5% | 58.6% | – | – | – | – | –
14 | COc1cc(/C=C/C(=O)/C=C/c2ccccc2Cl)ccc1OCCCN1CCOCC1 | 38.5% | 75.3% | 81.6% | 87.2% | – | – | – | – | –
15 | COc1ccccc1/C=C/C(=O)/C=C/c1ccc(OCCBr)c(OC)c1 | 76.2% | 78.7% | 83.7% | 70.5% | 5.52 µM | 4.52 µM | 4.43 µM | 4.51 µM | 4.04 µM
16 | CCCN(CCC)CCCOc1ccc(/C=C2\CCC/C(=C\c3ccc(OCCCN(CCC)CCC)c(OC)c3)C2=O)cc1OC | -18.4% | 2.83% | 10.3% | 8.04% | – | – | – | – | –
17 | COc1cc(/C=C2\CCC/C(=C\c3cccc(OC)c3OC)C2=O)ccc1OCCCN1CCOCC1 | -9.26% | -6.53% | 22.5% | 57.2% | – | – | – | – | –

Row | SMILES | inhibition at 10 µM [1] | inhibition at 10 µM [2] | inhibition at 10 µM [3] | inhibition at 10 µM [4] | IC50 [5] | IC50 [6] | IC50 [7] | IC50 [8] | IC50 [9]
18 | COc1cc(/C=C2\CC/C(=C\c3ccc(OCCCN4CCOCC4)c(OC)c3)C2=O)ccc1OCCCN1CCOCC1 | 83.9% | 86.1% | 86% | 92.5% | 2.28 µM | 1 µM | 1.49 µM | 0.39 µM | > 30 µM
19 | COc1cc(/C=C2\CCC/C(=C\c3ccc(OCCBr)c(OC)c3)C2=O)ccc1OCCBr | 58.4% | 69.2% | 66.3% | 77.3% | 7.72 µM | 6.26 µM | 6.26 µM | 9.85 µM | 3.56 µM
20 | COc1cc(/C=C2\CC/C(=C\c3ccccc3C(F)(F)F)C2=O)ccc1OCCCN1CCOCC1 | 4.98% | 29.7% | 34.9% | 4.71% | – | – | – | – | –
21 | COc1cc(/C=C2\CC/C(=C\c3ccc(OCCCn4ccnc4)c(OC)c3)C2=O)ccc1OCCCBr | 7.1% | 14% | 65.7% | 87.1% | – | – | – | – | –
22 | COc1cc(/C=C2\CC/C(=C\c3ccc(OCCCN4CCCCC4)c(OC)c3)C2=O)ccc1OCCCBr | 91.4% | 89% | 84.5% | 90.2% | 7.31 µM | 5.08 µM | 4.47 µM | 3.86 µM | 7.03 µM
23 | COc1cc(/C=C2\CCC/C(=C\c3ccc(OCCCN4CCOCC4)c(OC)c3)C2=O)ccc1OCCCN1CCOCC1 | 78.1% | 81.8% | 85.7% | 93.3% | 2.06 µM | 4.96 µM | 1.98 µM | 2.69 µM | 3.02 µM
24 | COc1ccccc1/C=C1\CCC/C(=C\c2ccc(OCCCN3CCOCC3)c(OC)c2)C1=O | 2.3% | -0.33% | 22.9% | 31.6% | – | – | – | – | –
25 | COc1ccc(/C=C2\CCC/C(=C\c3ccc(OCCCN4CCOCC4)c(OC)c3)C2=O)cc1OC | 89.8% | 86.4% | 83.6% | 86.5% | 8.61 µM | 2.87 µM | 3.81 µM | 2.99 µM | 8.17 µM
26 | O=C1/C(=C/c2ccc(OCCBr)cc2)CCC/C1=C\c1ccc(OCCBr)cc1 | 0.05% | 10.8% | 0.12% | 58.3% | – | – | – | – | –
27 | COc1ccc(/C=C/C(=O)/C=C/c2ccc(OCCCN3CCOCC3)c(OC)c2)cc1OC | 53.8% | 66.1% | 84.8% | 79.7% | 7.14 µM | 5.99 µM | 2.8 µM | 3.13 µM | 7.81 µM
28 | COc1cc(/C=C2\CCC/C(=C\c3ccc(OCCCN4CCN(C)CC4)c(OC)c3)C2=O)ccc1OCCCN1CCN(C)CC1 | 77.5% | 84.8% | 86.7% | 109% | 1.94 µM | 1.88 µM | 1.04 µM | 2.01 µM | 3.27 µM
29 | COc1ccc(/C=C/C(=O)/C=C/c2ccc(OCCCN3CCOCC3)c(OC)c2)c(F)c1 | 3.64% | 51.6% | 79.3% | 67.6% | – | – | – | – | –
30 | COc1cc(/C=C2\CCC/C(=C\c3ccc(OCCCBr)c(OC)c3)C2=O)ccc1OCCCBr | -8.68% | 18.9% | 61.2% | 49.8% | – | – | – | – | –
31 | COc1cc(/C=C/C(=O)/C=C/c2ccc(OCCCN3CCOCC3)c(OC)c2)ccc1OCCCN1CCOCC1 | 44.5% | 67.5% | 84% | 89.7% | – | – | – | – | –
32 | COc1cc(/C=C2\CCC/C(=C\c3ccc(OCCCN4CCN(C)CC4)c(OC)c3)C2=O)ccc1OCCCBr | -7.15% | 15.7% | 48.1% | 37.3% | – | – | – | – | –
33 | CCN(CC)CCCOc1ccc(/C=C2\CCC/C(=C\c3ccc(OCCCBr)c(OC)c3)C2=O)cc1OC | 87% | 86.4% | 85.3% | 92.3% | 15.5 µM | 11.9 µM | 4.65 µM | 12.8 µM | 14.1 µM
